Laboratory results as given in ChEMBL document CHEMBL1156750 (Bioorg Med Chem Lett, 2009).

Columns and labels:
Rattus norvegicus [1] = assay: Anticoagulant activity against Sprague-Dawley rat arterial thrombosis model induced by topical application of Fecl2; format: functional
In short: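 Rat carotid artery thrombosis: vehicle (PEG-400) or compound given by 1 mL/kg gavage at 0 min (5, 10, 15, 30 mg/kg; n = 5, 6, 6, 4; vehicle n = 8), with aspirin 10 mg/kg iv 15 min before FeCl2. Rats anesthetized at 30 min. 50% FeCl2 applied topically at 60 min for 10 min. Thrombus weight taken 1 h later. ANOVA with Dunnett's test.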

Plasma = assay: Anticoagulant activity in human plasma assessed as concentration required to double the prothrombin based clotting time after 30 seconds; format: functional
In short: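 Human plasma prothrombin-based clotting time; value is the inhibitor concentration that doubles the clotting time, averaged from two independent determinations.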

Rattus norvegicus [2] = assay: Ex vivo anticoagulant activity in Sprague-Dawley rat assessed as prolongation of prothrombin time at 30mg/kg, id after 120 mins; format: functional
In short: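 Anesthetized rats dosed intraduodenally at 30 mg/kg in 10% ethanol/90% PEG300, then a saline flush. Arterial blood drawn into 3.8% Na-citrate (1/10, v/v) before dosing and at 30, 60, 90 and 120 min. Ex vivo prothrombin time measured on a micro coagulation analyzer using Thromboplastin-C reagent.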

Coagulation factor X = Coagulation factor X (Homo sapiens, UniProt P00742)
Coagulation factor X, sequence (P00742 41-179 limits assumed): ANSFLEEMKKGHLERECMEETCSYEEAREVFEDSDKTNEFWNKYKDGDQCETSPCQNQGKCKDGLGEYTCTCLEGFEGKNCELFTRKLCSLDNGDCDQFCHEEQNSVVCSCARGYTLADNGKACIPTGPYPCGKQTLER
Coagulation factor X, sequence (P00742 235-488 limits assumed): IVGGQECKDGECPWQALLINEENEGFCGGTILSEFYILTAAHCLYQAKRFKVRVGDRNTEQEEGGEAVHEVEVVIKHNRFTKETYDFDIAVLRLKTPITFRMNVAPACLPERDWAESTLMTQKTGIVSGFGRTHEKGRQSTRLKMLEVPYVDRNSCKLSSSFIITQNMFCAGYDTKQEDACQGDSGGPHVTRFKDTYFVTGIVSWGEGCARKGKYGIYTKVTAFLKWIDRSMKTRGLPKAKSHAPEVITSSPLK

Cytochrome P450 2C9 = Cytochrome P450 2C9 (Homo sapiens, UniProt P11712); assay: Inhibition of CYP2C9; format: ADME
Cytochrome P450 2C9, sequence (P11712 whole entry): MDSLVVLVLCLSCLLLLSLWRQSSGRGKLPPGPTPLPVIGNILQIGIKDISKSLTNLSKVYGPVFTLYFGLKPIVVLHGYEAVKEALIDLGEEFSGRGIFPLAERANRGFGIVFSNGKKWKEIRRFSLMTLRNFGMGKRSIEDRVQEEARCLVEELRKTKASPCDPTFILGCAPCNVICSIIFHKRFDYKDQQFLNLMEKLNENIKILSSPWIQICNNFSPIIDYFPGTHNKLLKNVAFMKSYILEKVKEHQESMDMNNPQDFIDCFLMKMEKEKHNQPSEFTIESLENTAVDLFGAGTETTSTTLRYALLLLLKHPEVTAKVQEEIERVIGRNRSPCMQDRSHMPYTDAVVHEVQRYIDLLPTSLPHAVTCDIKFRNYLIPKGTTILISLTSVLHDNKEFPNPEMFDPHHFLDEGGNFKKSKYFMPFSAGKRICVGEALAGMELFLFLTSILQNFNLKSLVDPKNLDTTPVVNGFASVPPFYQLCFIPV

Cytochrome P450 3A4 = Cytochrome P450 3A4 (Homo sapiens, UniProt P08684); assay: Inhibition of CYP3A4 using BFC as a substrate; format: ADME
Cytochrome P450 3A4, sequence (P08684 whole entry): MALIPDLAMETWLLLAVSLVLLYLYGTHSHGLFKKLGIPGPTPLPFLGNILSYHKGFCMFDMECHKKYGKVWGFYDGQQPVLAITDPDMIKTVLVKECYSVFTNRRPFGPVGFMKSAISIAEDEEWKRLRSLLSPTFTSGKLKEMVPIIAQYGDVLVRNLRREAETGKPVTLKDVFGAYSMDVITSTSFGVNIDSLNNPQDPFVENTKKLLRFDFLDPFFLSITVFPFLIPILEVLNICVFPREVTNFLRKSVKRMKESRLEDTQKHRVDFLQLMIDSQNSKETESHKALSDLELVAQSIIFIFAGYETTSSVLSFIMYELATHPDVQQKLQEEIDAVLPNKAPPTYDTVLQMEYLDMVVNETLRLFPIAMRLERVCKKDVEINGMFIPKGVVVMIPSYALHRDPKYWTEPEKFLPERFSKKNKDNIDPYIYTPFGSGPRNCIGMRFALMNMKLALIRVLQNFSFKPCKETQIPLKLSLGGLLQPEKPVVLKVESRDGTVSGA

Cytochrome P450 2C19 = Cytochrome P450 2C19 (Homo sapiens, UniProt P33261); assay: Inhibition of CYP2C19; format: ADME
Cytochrome P450 2C19, sequence (P33261 whole entry): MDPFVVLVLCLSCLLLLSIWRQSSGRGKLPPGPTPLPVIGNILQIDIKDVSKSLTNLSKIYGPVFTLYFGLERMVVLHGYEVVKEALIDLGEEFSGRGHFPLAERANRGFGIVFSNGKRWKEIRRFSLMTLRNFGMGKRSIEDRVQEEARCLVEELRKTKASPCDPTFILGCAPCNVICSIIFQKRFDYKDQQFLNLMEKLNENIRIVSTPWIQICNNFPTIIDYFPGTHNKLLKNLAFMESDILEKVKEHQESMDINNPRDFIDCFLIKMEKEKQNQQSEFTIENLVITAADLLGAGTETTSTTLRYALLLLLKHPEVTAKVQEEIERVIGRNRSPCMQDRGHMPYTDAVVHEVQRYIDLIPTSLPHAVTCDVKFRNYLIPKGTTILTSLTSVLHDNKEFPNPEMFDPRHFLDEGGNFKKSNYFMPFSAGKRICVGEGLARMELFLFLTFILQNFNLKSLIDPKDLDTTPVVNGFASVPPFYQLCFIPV

For `Cc1cc2cc(/N=C(/NC#N)N[C@H]3CCCCN(CC(=O)N4CCCC4)C3=O)ccc2o1`, the fold change (FC) (Rattus norvegicus [1]) was at least 1.8, the Activity (Plasma) was 32 µM and the “fold change (FC)” value (Rattus norvegicus [2]) was “>=1.8”.

`CCOC(=O)/N=C(\Nc1ccc2oc(C)cc2c1)N[C@H]1CCCCN(CC(=O)N2CCCC2)C1=O` showed an Activity (Plasma) of 34 µM.

In the case of `Cc1cc2cc(N/C(=N\C(=O)c3ccc(C(=O)O)cc3)N[C@H]3CCCCN(CC(=O)N4CCCC4)C3=O)ccc2o1`, the Activity (Plasma) is reported as 5 µM.

Compound `Cc1cc2cc(N/C(=N\C(=O)c3ccsc3)N[C@H]3CCCCN(CC(=O)N4CCCC4)C3=O)ccc2o1` has an Activity (Plasma) of 19 µM.

`Cc1cc2cc(N/C(=N/[N+](=O)[O-])N[C@H]3CCCCN(CC(=O)N4CCCC4)C3=O)ccc2o1` showed an IC50 (Coagulation factor X) of 0.025 µM and an Activity (Plasma) of over 50 µM.

`Cc1cc2cc(N/C(=N\S(=O)(=O)c3ccccc3)N[C@H]3CCCCN(CC(=O)N4CCCC4)C3=O)ccc2o1` was tested, and the IC50 (Coagulation factor X) was 0.024 µM and the Activity (Plasma) was over 50 µM.

Compound `CNC(=O)c1ccc(C(=O)/N=C(\Nc2ccc3oc(C)cc3c2)N[C@H]2CCCCN(CC(=O)N3CCCC3)C2=O)cn1` has an IC50 (Cytochrome P450 2C9) of 24 µM, an IC50 (Cytochrome P450 3A4) of 18 µM and an Activity (Plasma) of 3 µM. The IC50 (Cytochrome P450 2C19) was 12 µM.

For `Cc1cc2cc(N/C(=N\C(=O)c3cccc(Cl)c3)N[C@H]3CCCCN(CC(=O)N4CCCC4)C3=O)ccc2o1`, the Activity (Plasma) was over 50 µM.

`Cc1cc2cc(N/C(=N\C(=O)c3cncc(C(N)=O)c3)N[C@H]3CCCCN(CC(=O)N4CCCC4)C3=O)ccc2o1` was tested, and the IC50 (Cytochrome P450 2C9) was 10 µM, the IC50 (Cytochrome P450 3A4) was 0.4 µM and the Activity (Plasma) was 7 µM. For the same compound, the IC50 (Cytochrome P450 2C19) was 37 µM.

`Cc1cc2cc(N/C(=N\C(=O)c3cnccn3)N[C@H]3CCCCN(CC(=O)N4CCCC4)C3=O)ccc2o1` was tested, and the Activity (Plasma) was 18 µM.

In the case of `Cc1cc2cc(N/C(=N\C(=O)N(C)C)N[C@H]3CCCCN(CC(=O)N4CCCC4)C3=O)ccc2o1`, the Activity (Plasma) is reported as 55 µM.

Work on `Cc1ccc(C(=O)/N=C(\Nc2ccc3oc(C)cc3c2)N[C@H]2CCCCN(CC(=O)N3CCCC3)C2=O)cn1` yielded an IC50 (Cytochrome P450 2C9) of 9 µM, an IC50 (Cytochrome P450 3A4) of 7 µM and an Activity (Plasma) of 12 µM. The IC50 (Cytochrome P450 2C19) was 27 µM.

`Cc1cc2cc(/N=C(/NC(=O)c3cccnc3)N[C@H]3CCCCN(CC(=O)N4CCCC4)C3=O)ccc2o1` showed an IC50 (Cytochrome P450 2C9) of 10 µM, an IC50 (Cytochrome P450 3A4) of 0.3 µM and an Activity (Plasma) of 7 µM. The IC50 (Cytochrome P450 2C19) was 8 µM and the “fold change (FC)” value (Rattus norvegicus [2]) was “>=3.2”.

With `Cc1cc2cc(N/C(=N\C(=O)c3cccc(C(=O)N(C)C)c3)N[C@H]3CCCCN(CC(=O)N4CCCC4)C3=O)ccc2o1` the IC50 (Coagulation factor X) was 0.01 µM and the Activity (Plasma) was 8 µM.

Work on `Cc1cc2cc(N/C(=N\C(=O)c3ccc(C(=O)O)nc3)N[C@H]3CCCCN(CC(=O)N4CCCC4)C3=O)ccc2o1` yielded an IC50 (Cytochrome P450 2C9) of 122 µM, an IC50 (Cytochrome P450 3A4) of 87 µM and an Activity (Plasma) of 6.8 µM. For the same compound, the IC50 (Cytochrome P450 2C19) was 47 µM.

For `Cc1cc2cc(N/C(=N\C(=O)c3ccc(C(=O)N(C)C)cc3)N[C@H]3CCCCN(CC(=O)N4CCCC4)C3=O)ccc2o1`, the IC50 (Coagulation factor X) was 0.003 µM, the “fold change (FC)” value (Rattus norvegicus [1]) was “>=3.6” and the Activity (Plasma) was 4 µM.

For `Cc1cc2cc(N/C(=N\C(=O)c3ccc(C(N)=O)cc3)N[C@H]3CCCCN(CC(=O)N4CCCC4)C3=O)ccc2o1`, the IC50 (Coagulation factor X) was 0.003 µM, the “fold change (FC)” value (Rattus norvegicus [1]) was “>=3.6” and the Activity (Plasma) was 5 µM.

`Cc1cc2cc(N/C(=N\C(=O)c3ccc(Cl)nc3)N[C@H]3CCCCN(CC(=O)N4CCCC4)C3=O)ccc2o1` gave an IC50 (Cytochrome P450 2C9) of 12 µM, an IC50 (Cytochrome P450 3A4) of 8 µM and an Activity (Plasma) of 14 µM. The IC50 (Cytochrome P450 2C19) was 22 µM.

Work on `COC(=O)c1cccc(C(=O)/N=C(\Nc2ccc3oc(C)cc3c2)N[C@H]2CCCCN(CC(=O)N3CCCC3)C2=O)c1` yielded an IC50 (Coagulation factor X) of 0.005 µM and an Activity (Plasma) of 41 µM.

`Cc1cc2cc(N/C(=N\C(=O)c3ccc(C(N)=O)nc3)N[C@H]3CCCCN(CC(=O)N4CCCC4)C3=O)ccc2o1` gave an IC50 (Cytochrome P450 2C9) of 22 µM, an IC50 (Cytochrome P450 3A4) of 18 µM and an Activity (Plasma) of 5.7 µM. It also gave an IC50 (Cytochrome P450 2C19) of 13 µM.

Compound `COC(=O)c1ccc(C(=O)/N=C(\Nc2ccc3oc(C)cc3c2)N[C@H]2CCCCN(CC(=O)N3CCCC3)C2=O)cc1` has an Activity (Plasma) of 18 µM.

Compound `Cc1cc2cc(N/C(=N\S(N)(=O)=O)N[C@H]3CCCCN(CC(=O)N4CCCC4)C3=O)ccc2o1` has an IC50 (Coagulation factor X) of 0.012 µM and an Activity (Plasma) of over 50 µM.

Compound `Cc1cc2cc(N/C(=N\C(=O)c3ccoc3)N[C@H]3CCCCN(CC(=O)N4CCCC4)C3=O)ccc2o1` has an Activity (Plasma) of 33 µM.

Work on `Cc1cc2cc(N/C(=N\C(=O)c3nnn(C)n3)N[C@H]3CCCCN(CC(=O)N4CCCC4)C3=O)ccc2o1` yielded an Activity (Plasma) of 28 µM.

With `Cc1cc2cc(N/C(=N\C(=O)c3cccc(C(N)=O)c3)N[C@H]3CCCCN(CC(=O)N4CCCC4)C3=O)ccc2o1` the IC50 (Coagulation factor X) was 0.018 µM and the Activity (Plasma) was 7 µM.

`Cc1cc2cc(N/C(=N\S(C)(=O)=O)N[C@H]3CCCCN(CC(=O)N4CCCC4)C3=O)ccc2o1` gave an IC50 (Coagulation factor X) of 0.01 µM and an Activity (Plasma) of 60 µM.

With `Cc1cc2cc(N/C(=N\C(=O)c3ccncc3)N[C@H]3CCCCN(CC(=O)N4CCCC4)C3=O)ccc2o1` the Activity (Plasma) was 16 µM.

Compound `COC(=O)c1ccc(C(=O)/N=C(\Nc2ccc3oc(C)cc3c2)N[C@H]2CCCCN(CC(=O)N3CCCC3)C2=O)nc1` has an Activity (Plasma) of 16 µM.

`Cc1cc2cc(N/C(=N\C(N)=O)N[C@H]3CCCCN(CC(=O)N4CCCC4)C3=O)ccc2o1` showed an Activity (Plasma) of 60 µM.

Compound `CC(=O)/N=C(\Nc1ccc2oc(C)cc2c1)N[C@H]1CCCCN(CC(=O)N2CCCC2)C1=O` has an Activity (Plasma) of 70 µM.

Work on `Cc1cc2cc(N/C(=N\C(=O)c3cnn(C)c3)N[C@H]3CCCCN(CC(=O)N4CCCC4)C3=O)ccc2o1` yielded an Activity (Plasma) of 11 µM.

`Cc1cc2cc(N/C(=N\C(=O)c3ccccc3)N[C@H]3CCCCN(CC(=O)N4CCCC4)C3=O)ccc2o1` showed an Activity (Plasma) of 48 µM.

With `Cc1cc2cc(N/C(=N\C(=O)c3ccc[n+]([O-])c3)N[C@H]3CCCCN(CC(=O)N4CCCC4)C3=O)ccc2o1` the IC50 (Cytochrome P450 2C9) was 122 µM, the IC50 (Coagulation factor X) was 0.01 µM and the IC50 (Cytochrome P450 3A4) was 0.9 µM. It also gave an Activity (Plasma) of 3 µM and an IC50 (Cytochrome P450 2C19) of 128 µM.
